Source: PubChem BioAssay
Activity calls are given as the source filed them.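 Rule for the calls, unless noted: active = visually confirmed hit in the image check and inhibition above 20%; inconclusive = visually confirmed hit but inhibition not above 20%; inactive = no visual hit in the image check.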

Assays:
[1] = inhibitors of TNFa-induced NFkB p65 translocation, primary screen, imaging, HUVEC, MLSMR starter and 10KST1 sets (AID 438;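 active = inhibition above 20% together with a positive visual image hit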;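 note: compound added about 3h40 before a 20 min TNFalpha stimulation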;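 for inhibition: signal is the nuclear over cytoplasmic p65 intensity ratio per well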); settings: HUVEC TNFa-induced p65 nuclear translocation; cell count: measured here: nuclei count (cytotoxicity indicator), at 2.08 µM; inhibition: at 2 µM, stronger effect = higher value, 0% TNFa-plus-vehicle, 100% no-TNFa wells
[2] = inhibitors of E-selectin induction by TNFa, primary screen, imaging, HUVEC, immunofluorescence, MLSMR starter and 10KST1 sets (AID 487); settings: HUVEC TNFalpha-induced E-selectin immunofluorescence imaging, at 2 µM; inhibition: stronger effect = higher value; nuclei count: measured here: cell number, toxicity;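 for inhibition: signal is fraction of cell area covered by stained E-selectin grains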;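 for nuclei count: 100% = median nuclei count of all wells on the same plate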
[3] = DUSP6 inhibitors restoring Erk phosphorylation by chemical complementation, primary imaging in DUSP6-transfected HeLa (AID 609;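 active = compounds giving at least 50% inhibition in the cell-based MKP-3 phosphatase rescue imaging test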;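 for inhibition: phospho-Erk level distribution per well compared with pooled transfected vehicle control wells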); settings: HeLa MKP-3 transfected, phospho-Erk imaging KS statistic, at 10 µM, cells stimulated with TPA for 15 min
[4] = molecular target: Dual specificity protein phosphatase 6 (Homo sapiens) (UniProt Q16828); assay: as above; settings: HeLa MKP-3 transfected, phospho-Erk imaging KS statistic; at 10 µM; stronger effect = higher value; cells stimulated with TPA for 15 min
Chain of Dual specificity protein phosphatase 6 (Homo sapiens) (Q16828 whole entry, looked up): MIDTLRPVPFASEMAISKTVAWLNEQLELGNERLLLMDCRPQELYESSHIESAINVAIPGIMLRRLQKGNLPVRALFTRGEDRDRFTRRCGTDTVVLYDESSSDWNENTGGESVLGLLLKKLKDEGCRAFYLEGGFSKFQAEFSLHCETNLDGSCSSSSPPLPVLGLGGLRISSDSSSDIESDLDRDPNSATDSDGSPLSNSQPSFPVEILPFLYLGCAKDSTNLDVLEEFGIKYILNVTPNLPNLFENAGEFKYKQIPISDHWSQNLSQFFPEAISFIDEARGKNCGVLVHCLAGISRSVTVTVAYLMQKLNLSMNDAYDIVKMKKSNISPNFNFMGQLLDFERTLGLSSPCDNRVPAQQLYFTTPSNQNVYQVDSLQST

[5] = molecular target: Voltage-gated potassium channel subunit beta-2 (Rattus norvegicus) (UniProt P62483); assay: KvBeta enzyme negative modulators, primary screen, biochemical, NADPH fluorescence (AID 622;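 active = fluorescence slope higher than the sample average by over 3 SD, cut at about -0.22 in these data, passing the limit was not always enough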;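 note: slope of raw intensity against log time taken from 70 to 1610 s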); settings: recombinant KvBeta, 4-cyanobenzaldehyde reduction, at 10 µM, stronger effect = higher value
Chain of Voltage-gated potassium channel subunit beta-2 (Rattus norvegicus) (P62483 whole entry, looked up): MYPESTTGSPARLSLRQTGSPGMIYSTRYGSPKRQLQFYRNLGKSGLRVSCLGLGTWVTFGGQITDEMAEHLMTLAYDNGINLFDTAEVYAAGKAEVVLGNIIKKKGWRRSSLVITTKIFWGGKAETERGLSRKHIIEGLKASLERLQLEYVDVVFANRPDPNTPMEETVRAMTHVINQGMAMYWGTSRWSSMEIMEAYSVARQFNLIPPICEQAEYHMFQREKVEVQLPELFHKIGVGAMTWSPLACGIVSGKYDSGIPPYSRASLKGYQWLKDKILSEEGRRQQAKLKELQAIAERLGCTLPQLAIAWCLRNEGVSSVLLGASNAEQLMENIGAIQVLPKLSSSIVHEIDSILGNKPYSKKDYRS

[6] = molecular target: Voltage-gated potassium channel subunit beta-2 (Rattus norvegicus) (UniProt P62483); assay: KvBeta positive modulators, primary screen, biochemical, NADPH fluorescence (AID 623;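 active = NADPH fluorescence slope more negative than the mean of all samples by about 3 SD, 99.7% confidence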;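 note: fluorescence intensity change per second fitted from 20 to 320 s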); settings: Recombinant KvBeta, NADPH fluorescence decrease slope, 10 min; at 10 µM; stronger effect = lower value
[7] = molecular target: Muscarinic acetylcholine receptor M4 (Homo sapiens) (UniProt P08173); assay: compounds altering M4/GIRK thallium flux, either direction, primary screen, M4 allosteric agonist project, cell-based, HEK293 M4/GIRK, BTC-AM (AID 625;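 active = fluorescence slope after compound addition differing from the mean of all tested samples at 99.7% confidence, mostly higher but some lower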;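 note: thallium influx through GIRK channels coupled to M4 in HEK293 cells with BTC-AM dye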); settings: at 10 µM, actives lie on both sides
Chain of Muscarinic acetylcholine receptor M4 (Homo sapiens) (P08173 whole entry, looked up): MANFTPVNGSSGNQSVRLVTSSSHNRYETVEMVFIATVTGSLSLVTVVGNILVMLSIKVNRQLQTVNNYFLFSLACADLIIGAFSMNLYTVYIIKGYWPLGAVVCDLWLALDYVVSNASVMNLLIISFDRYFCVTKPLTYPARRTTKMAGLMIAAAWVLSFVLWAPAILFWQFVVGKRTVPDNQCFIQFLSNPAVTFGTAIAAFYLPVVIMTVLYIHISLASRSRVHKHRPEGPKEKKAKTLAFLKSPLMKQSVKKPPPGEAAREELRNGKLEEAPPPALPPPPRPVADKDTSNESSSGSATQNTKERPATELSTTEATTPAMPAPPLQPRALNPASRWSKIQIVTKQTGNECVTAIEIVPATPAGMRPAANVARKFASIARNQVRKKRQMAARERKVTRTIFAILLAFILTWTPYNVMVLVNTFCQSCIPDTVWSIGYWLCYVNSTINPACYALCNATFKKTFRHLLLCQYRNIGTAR
How it was run: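 System: HEK293 cells with M4 receptor and GIRK channels | Incubation: Cells overnight at 37 °C, BTC-AM loading 1 h, reads 2 min total | Technique: Kinetic BTC-AM fluorescence sampled at 1 Hz, 10 s pre-addition baseline | Measure: Post-addition slope, 15–24 s, of baseline-normalized fluorescence | Control set: Carbachol positive, DMSO negative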

[8] = inhibitors of larval lipid processing in zebrafish, primary screen, whole organism, PED6 fluorescence, gall bladder and intestine (AID 686;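 active = a full or partial loss of lipid-probe fluorescence in the fish gall bladder, intestine or both, judged by eye; inactive = no fluorescence loss, or compound toxic to the fish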;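 note: larvae 5 to 7 days old with five fish per well; signal comes from phospholipase A2 cleavage of quenched PED6 carried via bile; overnight exposure to compound and PED6 before scoring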); settings: Zebrafish larvae PED6 lipid processing, fluorescence scoring; screened at 20 µM (by protocol)
How it was run: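 Test system – live zebrafish larvae aged 5-7 days, whole organism · Buffer or medium – E3 fish medium · Reagent – quenched phospholipase substrate PED6, 100 nM final, ingested by larvae · Doses – 20 µM single dose · Incubation – overnight compound and PED6 incubation · Technique – visual fluorescence microscopy scoring of gall bladder, gut · Read-out basis – visual per-well fluorescence inhibition score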

[9] = inhibitors of Chlamydomonas gravitaxis, primary screen, whole organism, Chlamydomonas reinhardtii, WT vs cilia-less mutant, absorbance, 96-well (AID 463189;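 active = inhibition at or above 50% relative to wild type and mutant plate controls; inactive = inhibition below 50%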;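 note: 0% = wild type cc124 cells in DMSO and 100% = ciliumless bld1 mutant cells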); settings: OD600 absorbance, 2 days, at 10 µM, stronger effect = higher value
[10] = measured here: cell density z-score
[11] = measured here: nuclear c-Myc green intensity z-score
[12] = measured here: nuclear pErk red intensity z-score, stronger effect = higher value

Compound | cell count [1] | inhibition [1] | inhibition [2] | nuclei count [2] | z-score [3, 10] | z-score [3, 11] | z-score [3, 12] | inhibition [4] | fluorescence slope [5] | NADPH fluorescence slope [6] | fluorescence slope [7] | outcome [8] | inhibition [9]
CCC(=NC(CC)CO)C1=C(O)CC(C)(C)CC1=O (stereo not drawn) | 686 | -11.6% (inactive) | -103% (inactive) | 171% | 0.537 | -0.145 | 1.26 | -13.3% (inactive) | -0.519 (inactive) | -8.5e-05 (inactive) | 0.00583 (inactive) | inactive | -0.04% (inactive)
CC(=O)Nc1ccc(OC(=O)CC2SC(=O)NC2=O)cc1 (stereo not drawn) | 552 | -6.8% (inactive) | -32.3% (inactive) | 97.7% | -1.89 | 0.746 | -1.34 | -2.91% (inactive) | -0.469 (inactive) | -3.2e-05 (inactive) | 0.00549 (inactive) | inactive | -6.84% (inactive)
C=CCn1c(=N)c(C(=O)OCC)cc2c(=O)n3cccc(C)c3nc21 | 614 | 5.3% (inactive) | -125% (inactive) | 149% | -2.08 | 1.41 | 1.9 | -9.66% (inactive) | -0.114 (inactive) | -2e-05 (inactive) | 0.00285 (inactive) | inactive | 159% (active)
O=c1[nH]c(CN(CCO)CCO)nc2c1C1(CCCCC1)Cc1ccccc1-2 | 692 | -15.1% (inactive) | -131% (inactive) | 181% | 0.688 | 0.303 | 0.475 | 9.91% (inactive) | -0.47 (inactive) | -5.1e-05 (inactive) | 0.00503 (inactive) | inactive | 1.18% (inactive)
CCCCCOc1ccccc1C(=O)NCCCC(=O)O | 352 | -4.8% (inactive) | -57.4% (inactive) | 116% | 0.366 | -0.837 | 0.123 | 19.4% (inactive) | -0.463 (inactive) | -0.000126 (inactive) | 0.00541 (inactive) | inactive | 32.4% (inactive)
Cc1cc(N2C(=O)C(=O)/C(=C(/O)c3ccc(F)cc3)C2c2cccc(Br)c2)no1 (stereo not drawn) | 478 | 2.6% (inactive) | 2.7% (inactive) | 145% | 0.015 | 0.305 | 1.03 | 1.04% (inactive) | -0.439 (inactive) | -4.6e-05 (inactive) | 0.00551 (inactive) | inactive | 15.6% (inactive)
